From ChEMBL document CHEMBL2150881, “JD-5006 and JD-5037: peripherally restricted (PR) cannabinoid-1 receptor blockers related to SLV-319 (Ibipinabant) as metabolic disorder therapeutics devoid of CNS liabilities” (Bioorg Med Chem Lett, 2012)

What was measured:
Cannabinoid receptor 1 [1] = molecular target: T1, Cannabinoid receptor 1 (Homo sapiens, UniProt P21554); assay: Displacement of 3[H]ligand from recombinant human CB1 receptor
Method in brief: (§1)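 Radioligand displacement from human recombinant CB1 and CB2 protein by a [³H] ligand. Initial screen at two concentrations in duplicate, with values >100 nM estimated. Percent inhibition read at 100 nM. IC₅₀ taken from four-point concentration curves run in duplicate.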

Cannabinoid receptor 2 = Cannabinoid receptor 2 (Homo sapiens, UniProt P34972); assay: Displacement of 3[H]ligand from recombinant human CB2 receptor; method in brief: as §1
Cannabinoid receptor 2, sequence (P34972 whole entry): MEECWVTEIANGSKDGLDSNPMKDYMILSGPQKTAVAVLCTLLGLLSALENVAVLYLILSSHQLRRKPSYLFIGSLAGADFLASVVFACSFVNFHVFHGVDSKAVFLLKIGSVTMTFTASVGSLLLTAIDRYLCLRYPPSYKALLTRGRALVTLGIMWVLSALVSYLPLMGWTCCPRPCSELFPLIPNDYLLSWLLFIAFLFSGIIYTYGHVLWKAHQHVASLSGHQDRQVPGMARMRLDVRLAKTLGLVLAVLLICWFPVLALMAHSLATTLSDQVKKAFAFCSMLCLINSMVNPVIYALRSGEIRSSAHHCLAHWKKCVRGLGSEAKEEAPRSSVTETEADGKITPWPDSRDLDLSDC

[2] = Apparent permeability from basolateral to apical side in MDR expressing MDCK cells by LC-MS-MS analysis; format: ADME, cell-based, Canis lupus familiaris; conditions: dog, MDCK-MDR1
Method in brief: (§2)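 Permeability measured across MDR-MDCK kidney cell monolayers, giving apparent permeability (Papp) in the apical-to-basolateral and basolateral-to-apical directions.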

[3] = Apparent permeability from apical to basolateral side in MDR expressing MDCK cells by LC-MS-MS analysis; format: ADME, cell-based, Canis lupus familiaris; conditions: dog, MDCK-MDR1; method in brief: as §2
Mus musculus [4] = assay: In vivo receptor occupancy at CB1 receptor in mouse hippocampus assessed as inhibition of [3H]SR141716A binding at 3 mg/kg, po for 3 days measured after 1 hr post last dose; format: functional
Method in brief: (§3)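 Chow-fed mice dosed orally once daily at 3 or 30 mg/kg for 3 consecutive days, killed 1 h after the last dose. [3H]SR141716A was given by lateral tail-vein injection 30 min before euthanasia. Hippocampus, cerebellum and brain stem (reference region) were scintillation-counted as DPM/mg. Binding potential = (receptor − reference)/reference. Occupancy (%) = 100 × (vehicle BP − drug BP)/vehicle BP. 5 animals per dose.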

Mus musculus [5] = assay: In vivo receptor occupancy at CB1 receptor in mouse hippocampus assessed as inhibition of [3H]SR141716A binding at 30 mg/kg, po for 3 days measured after 1 hr post last dose; format: functional; method in brief: as §3
Mus musculus [6] = assay: In vivo receptor occupancy at CB1 receptor in mouse cerebellum assessed as inhibition of [3H]SR141716A binding at 3 mg/kg, po for 3 days measured after 1 hr post last dose; format: functional; method in brief: as §3
[7] = molecular target: Cannabinoid receptor 1 (Mus musculus) (UniProt P47746); conditions: Cerebellum, 30 mg/kg
Cannabinoid receptor 1 (Mus musculus), sequence (P47746 whole entry): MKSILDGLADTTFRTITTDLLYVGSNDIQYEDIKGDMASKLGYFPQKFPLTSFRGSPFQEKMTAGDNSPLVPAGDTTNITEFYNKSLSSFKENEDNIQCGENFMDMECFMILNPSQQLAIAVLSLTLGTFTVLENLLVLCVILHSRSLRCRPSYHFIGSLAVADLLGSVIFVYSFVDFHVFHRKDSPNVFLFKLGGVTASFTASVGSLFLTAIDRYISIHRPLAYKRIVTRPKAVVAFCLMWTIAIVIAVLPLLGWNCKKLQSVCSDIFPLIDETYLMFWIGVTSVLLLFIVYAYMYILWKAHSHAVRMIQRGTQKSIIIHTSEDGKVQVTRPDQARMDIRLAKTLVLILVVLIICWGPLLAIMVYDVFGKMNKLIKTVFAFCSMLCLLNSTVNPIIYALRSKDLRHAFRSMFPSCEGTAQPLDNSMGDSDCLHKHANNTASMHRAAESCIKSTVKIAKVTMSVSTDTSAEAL

[8] = Efflux ratio of permeability from […] in MDR expressing MDCK cells; format: ADME, cell-based, Canis lupus familiaris; conditions: dog, MDCK-MDR1
Cannabinoid receptor 1 [9] = molecular target: T1, Cannabinoid receptor 1; assay: Displacement of 3[H]ligand from recombinant human CB1 receptor at 100 nM; method in brief: as §1

T1 sequence (P21554 whole entry): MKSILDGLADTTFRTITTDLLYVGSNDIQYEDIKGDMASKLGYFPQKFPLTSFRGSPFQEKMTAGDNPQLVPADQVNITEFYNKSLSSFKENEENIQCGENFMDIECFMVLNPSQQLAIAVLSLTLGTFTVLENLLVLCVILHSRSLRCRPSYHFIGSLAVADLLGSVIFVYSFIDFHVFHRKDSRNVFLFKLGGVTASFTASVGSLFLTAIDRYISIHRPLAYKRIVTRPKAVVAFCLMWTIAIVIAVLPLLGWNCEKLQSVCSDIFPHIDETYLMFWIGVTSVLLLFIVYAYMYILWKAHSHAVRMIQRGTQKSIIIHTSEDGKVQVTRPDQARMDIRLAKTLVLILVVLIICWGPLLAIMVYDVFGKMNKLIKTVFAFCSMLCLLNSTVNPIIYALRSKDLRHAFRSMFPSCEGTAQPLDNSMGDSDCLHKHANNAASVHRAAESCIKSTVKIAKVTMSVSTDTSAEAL

SMILES	IC50 (Cannabinoid receptor 1 [1])	IC50 (Cannabinoid receptor 2)	further results
CC(C)(C)[C@H](N/C(=N\S(=O)(=O)c1ccc(Cl)cc1)N1CC(c2ccccc2)C(c2ccc(Cl)cc2)=N1)C(N)=O (some centres not stated)	0.002 µM	> 5 µM	Papp B→A [2]: < 0.1 ×10⁻⁶ cm/s; Papp A→B [3]: 0.7 ×10⁻⁶ cm/s
C[C@H](N/C(=N\S(=O)(=O)c1ccc(O)cc1)N1CC(c2ccccc2)C(c2ccc(Cl)cc2)=N1)C(N)=O (some centres not stated)	> 0.5 µM	> 5 µM	
NC(=O)[C@@H](N/C(=N\S(=O)(=O)c1ccc(Cl)cc1)N1CC(c2ccccc2)C(c2ccc(Cl)cc2)=N1)C1CCC1 (some centres not stated)	0.0083 µM	> 1 µM	
CC(C)[C@H](N/C(=N\S(=O)(=O)c1ccc(Cl)cc1)N1C[C@H](c2ccccc2)C(c2ccc(Cl)cc2)=N1)C(N)=O	0.0005 µM	> 1 µM	Occ (Mus musculus [4]): 10%; Occ (Mus musculus [5]): 0%; Occ (Mus musculus [6]): 0%; Occ [7]: 0%
C[C@H](N=C(NS(=O)(=O)c1ccc(Cl)cc1)N1CC(c2ccccc2)C(c2ccc(Cl)cc2)=N1)C(=O)N[C@@H](CO)C(N)=O (some centres not stated)	0.008 µM	> 5 µM	
C[C@H](N/C(=N\S(=O)(=O)c1ccc(Cl)cc1)N1CC(c2ccccc2)C(c2ccc(Cl)cc2)=N1)C(N)=O (some centres not stated)	0.02 µM	> 1 µM	Papp B→A [2]: 9.25 ×10⁻⁶ cm/s; Papp A→B [3]: 2.44 ×10⁻⁶ cm/s; efflux ratio [8]: 3.8
CCOC(=O)Nc1ccc(S(=O)(=O)NC(=NC)N2CC(c3ccccc3)C(c3ccc(Cl)cc3)=N2)cc1 (racemic)	0.3 µM		
NC(=O)CN=C(NS(=O)(=O)c1ccc(O)cc1)N1CC(c2ccccc2)C(c2ccc(Cl)cc2)=N1 (configuration not stated)	> 0.1 µM	5 µM	
CC(C)[C@H](N/C(=N\S(=O)(=O)c1ccc(Cl)cc1)N1C[C@@H](c2ccccc2)C(c2ccc(Cl)cc2)=N1)C(N)=O	> 1 µM		
C[C@@H](O)[C@H](N/C(=N\S(=O)(=O)c1ccc(Cl)cc1)N1CC(c2ccccc2)C(c2ccc(Cl)cc2)=N1)C(=O)N[C@@H](CO)C(N)=O (some centres not stated)	0.007 µM	> 1 µM	
CC(CN/C(=N\S(=O)(=O)c1ccc(Cl)cc1)N1CC(c2ccccc2)C(c2ccc(Cl)cc2)=N1)C(N)=O (racemic)	0.026 µM	> 1 µM	
NC(=O)CCN=C(NS(=O)(=O)c1ccc(Cl)cc1)N1CC(c2ccccc2)C(c2ccc(Cl)cc2)=N1 (racemic)	0.032 µM	> 5 µM	Papp B→A [2]: 58 ×10⁻⁶ cm/s; Papp A→B [3]: 0.88 ×10⁻⁶ cm/s; efflux ratio [8]: 66
NC(=O)[C@@H](O)CCN/C(=N\S(=O)(=O)c1ccc(Cl)cc1)N1CC(c2ccccc2)C(c2ccc(Cl)cc2)=N1 (some centres not stated)	0.066 µM	> 5 µM	
C[C@H](N/C(=N\S(=O)(=O)c1ccc(Cl)cc1)N1CC(c2ccccc2)C(c2ccc(Cl)cc2)=N1)C(=O)NCC(N)=O (some centres not stated)	0.01 µM	> 1 µM	
CN/C(=N\S(=O)(=O)c1ccc(NC(C)=O)cc1)N1CC(c2ccccc2)C(c2ccc(Cl)cc2)=N1 (racemic)	> 1 µM		
NC(=O)[C@H](Cc1ccccc1)N=C(NS(=O)(=O)c1ccc(Cl)cc1)N1CC(c2ccccc2)C(c2ccc(Cl)cc2)=N1 (some centres not stated)		> 5 µM	
C[C@H](O)[C@@H](N=C(NS(=O)(=O)c1ccc(Cl)cc1)N1CC(c2ccccc2)C(c2ccc(Cl)cc2)=N1)C(N)=O (some centres not stated)	> 0.1 µM	> 5 µM	
C[C@@H](O)[C@H](N/C(=N/S(=O)(=O)c1ccc(Cl)cc1)N1CC(c2ccccc2)C(c2ccc(Cl)cc2)=N1)C(N)=O (some centres not stated)	0.007 µM	> 5 µM	Papp B→A [2]: 18.6 ×10⁻⁶ cm/s; Papp A→B [3]: < 0.9 ×10⁻⁶ cm/s; efflux ratio [8]: > 20
COC(=O)CN/C(=N\S(=O)(=O)c1ccc(Cl)cc1)N1CC(c2ccccc2)C(c2ccc(Cl)cc2)=N1 (configuration not stated)			inhibition (Cannabinoid receptor 1 [9]): 88%
NC(=O)CN/C(=N\S(=O)(=O)c1ccc(Cl)cc1)N1CC(c2ccccc2)C(c2ccc(Cl)cc2)=N1 (single isomer, unassigned; enantiomer 1)			Occ [7]: 0%
COc1ccc(S(=O)(=O)/N=C(\N[C@@H](C)C(=O)N[C@@H](CO)C(N)=O)N2CC(c3ccccc3)C(c3ccc(Cl)cc3)=N2)cc1 (some centres not stated)	> 0.1 µM	> 5 µM	
COc1cccc(S(=O)(=O)/N=C(\N[C@H](C(N)=O)C(C)C)N2CC(c3ccccc3)C(c3ccc(Cl)cc3)=N2)c1 (some centres not stated)	0.004 µM	> 1 µM	
CN=C(NS(=O)(=O)c1ccc(OCC(N)=O)cc1)N1CC(c2ccccc2)C(c2ccc(Cl)cc2)=N1 (racemic)	> 5 µM		

SMILES	IC50 (Cannabinoid receptor 1 [1])	IC50 (Cannabinoid receptor 2)	further results
COc1ccc(S(=O)(=O)NC(=N[C@H](C(=O)NCC(N)=O)C(C)C)N2CC(c3ccccc3)C(c3ccc(Cl)cc3)=N2)cc1 (some centres not stated)	> 0.1 µM	> 5 µM	
NC(=O)[C@H](CO)N=C(NS(=O)(=O)c1ccc(Cl)cc1)N1CC(c2ccccc2)C(c2ccc(Cl)cc2)=N1 (some centres not stated)	0.013 µM	> 5 µM	
C[C@H](N=C(NS(=O)(=O)c1ccc(Cl)cc1)N1CC(c2ccccc2)C(c2ccc(Cl)cc2)=N1)C(=O)O (some centres not stated)	> 1 µM		
CN=C(NS(=O)(=O)c1ccc(C(=O)NO)cc1)N1CC(c2ccccc2)C(c2ccc(Cl)cc2)=N1 (racemic)	> 5 µM		
CC(C)[C@H](N/C(=N\S(=O)(=O)c1ccc(Cl)cc1)N1CC(c2ccccc2)C(c2ccc(Cl)cc2)=N1)C(=O)N[C@@H](C)C(N)=O (some centres not stated)	0.1 µM	> 5 µM	
CN/C(=N\S(=O)(=O)c1ccc(C(=O)O)cc1)N1CC(c2ccccc2)C(c2ccc(Cl)cc2)=N1 (racemic)	> 5 µM		
COc1ccc(S(=O)(=O)NC(=NCC(N)=O)N2CC(c3ccccc3)C(c3ccc(Cl)cc3)=N2)cc1 (configuration not stated)	0.1 µM	> 5 µM	
O=C(O)[C@@H](O)CCN=C(NS(=O)(=O)c1ccc(Cl)cc1)N1CC(c2ccccc2)C(c2ccc(Cl)cc2)=N1 (some centres not stated)	> 1 µM		
CC(C)(N/C(=N\S(=O)(=O)c1ccc(Cl)cc1)N1CC(c2ccccc2)C(c2ccc(Cl)cc2)=N1)C(N)=O (racemic)	0.0085 µM	> 1 µM	
CC(C)[C@H](N/C(=N\S(=O)(=O)c1ccc(Cl)cc1)N1CC(c2ccccc2)C(c2ccc(Cl)cc2)=N1)C(=O)NCC(N)=O (some centres not stated)	> 0.1 µM	> 1 µM	
COc1ccc(S(=O)(=O)NC(=N[C@@H](C)C(N)=O)N2CC(c3ccccc3)C(c3ccc(Cl)cc3)=N2)cc1 (some centres not stated)	0.07 µM	> 5 µM	
COC(=O)[C@H](C)N/C(=N\S(=O)(=O)c1ccc(Cl)cc1)N1CC(c2ccccc2)C(c2ccc(Cl)cc2)=N1 (some centres not stated)			inhibition (Cannabinoid receptor 1 [9]): 96%
C[C@H](NC(=O)[C@H](C)N/C(=N\S(=O)(=O)c1ccc(Cl)cc1)N1CC(c2ccccc2)C(c2ccc(Cl)cc2)=N1)C(N)=O (some centres not stated)	0.027 µM	> 5 µM	Papp A→B [3]: 0.3 ×10⁻⁶ cm/s
CN/C(=N\S(=O)(=O)c1ccc(C(N)=O)cc1)N1CC(c2ccccc2)C(c2ccc(Cl)cc2)=N1 (racemic)	> 5 µM		
NC(=O)CN=C(NS(=O)(=O)c1ccc(Cl)cc1)N1CC(c2ccccc2)C(c2ccc(Cl)cc2)=N1 (single isomer, unassigned; enantiomer 2)	> 1 µM	> 1 µM	
CCOC(=O)c1ccc(S(=O)(=O)NC(=NC)N2CC(c3ccccc3)C(c3ccc(Cl)cc3)=N2)cc1 (racemic)	0.1 µM		
CCOC(=O)[C@@H](O)CCN/C(=N\S(=O)(=O)c1ccc(Cl)cc1)N1CC(c2ccccc2)C(c2ccc(Cl)cc2)=N1 (some centres not stated)			inhibition (Cannabinoid receptor 1 [9]): 53%
O=C(O)CN=C(NS(=O)(=O)c1ccc(Cl)cc1)N1CC(c2ccccc2)C(c2ccc(Cl)cc2)=N1 (configuration not stated)	> 1 µM		
NC(=O)C[C@H](N=C(NS(=O)(=O)c1ccc(Cl)cc1)N1CC(c2ccccc2)C(c2ccc(Cl)cc2)=N1)C(N)=O (some centres not stated)	> 0.1 µM	> 5 µM	
CN=C(NS(=O)(=O)c1ccc(OCC(=O)O)cc1)N1CC(c2ccccc2)C(c2ccc(Cl)cc2)=N1 (racemic)	> 5 µM		
CN=C(NS(=O)(=O)c1ccc(OC)cc1)N1CC(c2ccccc2)C(c2ccc(Cl)cc2)=N1 (racemic)	0.1 µM		
NC(=O)[C@H](Cc1ccccc1)N/C(=N\S(=O)(=O)c1ccc(Cl)cc1)N1CC(c2ccccc2)C(c2ccc(Cl)cc2)=N1 (some centres not stated)			inhibition (Cannabinoid receptor 1 [9]): 61%
